In brackets after ≈: the same amount, converted by molar mass.
Assays:
rhinovirus B14 [1] = assay: Antiviral activity against HRV14 in human KB cells assessed as cytopathic effect by neutral red uptake assay; assay type: functional, organism-based; conditions: Rhinovirus B
Procedure, shortened: (§1)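 Cell-culture cytopathic-effect assays run in parallel on strains HRV-2 and HRV-14, each read both visually and by neutral red uptake. Antiviral EC50 and cytotoxic CC50 are expressed in µg/ml.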

[2] = Selectivity index, ratio of CC50 for human KB cells to EC50 for HRV14 by neutral red uptake assay
Procedure, shortened: (§2)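 Cell-culture cytopathic-effect (CPE) assays against HRV-2 and HRV-14. Antiviral EC50 and cytotoxic CC50 were each taken in µg/ml, with inhibition read either visually or by neutral red uptake. SI = CC50/EC50 for each read-out. Where viral CPE could not be told apart from drug cytotoxicity, this was flagged in a footnote.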

rhinovirus B14 [3] = assay: Antiviral activity against HRV14 in human KB cells assessed as cytopathic effect by visual assay; assay type: functional, organism-based; conditions: Rhinovirus B; procedure, shortened: as §1
rhinovirus A2 [4] = assay: Antiviral activity against HRV2 in human KB cells assessed as cytopathic effect by neutral red uptake assay; assay type: functional, organism-based; conditions: Rhinovirus A; procedure, shortened: as §1
[5] = Cytotoxicity against human KB cells by neutral red uptake assay; assay type: cell-based; procedure, shortened: as §1
[6] = Selectivity index, ratio of CC50 for human KB cells to EC50 for HRV2 by neutral red uptake assay; procedure, shortened: as §2
[7] = Cytotoxicity against human KB cells by visual assay; assay type: cell-based; procedure, shortened: as §1
rhinovirus A2 [8] = assay: Antiviral activity against HRV2 in human KB cells assessed as cytopathic effect by visual assay; assay type: functional, organism-based; conditions: Rhinovirus A; procedure, shortened: as §1
[9] = Selectivity index, ratio of CC50 for human KB cells to EC50 for HRV2 by visual assay; procedure, shortened: as §2
[10] = Selectivity index, ratio of CC50 for human KB cells to EC50 for HRV14 by visual assay; procedure, shortened: as §2

**Q.** For CCOC(=O)c1ccc(OCCC2CCN(c3ccc(C)nn3)CC2)cc1 [PIRODAVIR], which EC50 (rhinovirus B14 [1]) is on record?
**A.** 0.01 µg/mL (≈ 0.0271 µM)

**Q.** What about the “Ratio CC50/EC50” value [2] of the same compound?
**A.** >1000

**Q.** What about the EC50 (rhinovirus B14 [3]) of the same compound?
**A.** 0.081 µg/mL (≈ 0.219 µM)

**Q.** And the EC50 (rhinovirus A2 [4])?
**A.** < 0.0032 µg/mL

**Q.** What about the CC50 [5] of the same compound?
**A.** > 10 µg/mL

**Q.** What about the “Ratio CC50/EC50” value [6] of the same compound?
**A.** >3125

**Q.** What about the CC50 [7] of the same compound?
**A.** > 10 µg/mL

**Q.** And the EC50 (rhinovirus A2 [8])?
**A.** < 0.0032 µg/mL

**Q.** And the “Ratio CC50/EC50” value [9]?
**A.** >3125

**Q.** What about the “Ratio CC50/EC50” value [10] of the same compound?
**A.** >123

**Q.** For O=Cc1ccc(OCCN2CCN(c3cc(Cl)nnc3Cl)CC2)cc1, which EC50 (rhinovirus B14 [1]) is on record?
**A.** > 43 µg/mL

**Q.** And the EC50 (rhinovirus B14 [3])?
**A.** 43 µg/mL (≈ 113 µM)

**Q.** And the EC50 (rhinovirus A2 [4])?
**A.** 46 µg/mL (≈ 121 µM)

**Q.** What about the CC50 [5] of the same compound?
**A.** 43 µg/mL (≈ 113 µM)

**Q.** And the “Ratio CC50/EC50” value [6]?
**A.** 1.1

**Q.** What about the CC50 [7] of the same compound?
**A.** 56 µg/mL (≈ 147 µM)

**Q.** And the EC50 (rhinovirus A2 [8])?
**A.** > 56 µg/mL

**Q.** And the “Ratio CC50/EC50” value [10]?
**A.** >2

**Q.** Which results are given for CCOC(=O)c1ccc(OCCC2CCN(c3ccnnc3Cl)CC2)nc1?
**A.** EC50 (rhinovirus B14 [1]): < 0.032 µg/mL; Ratio CC50/EC50 [2]: >3125; EC50 (rhinovirus B14 [3]): < 0.032 µg/mL; EC50 (rhinovirus A2 [4]): < 0.032 µg/mL; CC50 [5]: > 100 µg/mL; Ratio CC50/EC50 [6]: >3125; CC50 [7]: > 100 µg/mL; EC50 (rhinovirus A2 [8]): < 0.032 µg/mL; Ratio CC50/EC50 [9]: >3125; Ratio CC50/EC50 [10]: >3125

**Q.** Which EC50 (rhinovirus B14 [1]) does the source give for CCOc1ccc(OCCN2CCN(c3cc(Cl)nnc3Cl)CC2)cc1 here?
**A.** < 0.032 µg/mL

**Q.** And the “Ratio CC50/EC50” value [2]?
**A.** >370

**Q.** What about the EC50 (rhinovirus B14 [3]) of the same compound?
**A.** 0.036 µg/mL (≈ 0.0906 µM)

**Q.** And the EC50 (rhinovirus A2 [4])?
**A.** > 12 µg/mL

**Q.** What about the CC50 [5] of the same compound?
**A.** 12 µg/mL (≈ 30.2 µM)

**Q.** And the CC50 [7]?
**A.** 35 µg/mL (≈ 88.1 µM)

**Q.** And the EC50 (rhinovirus A2 [8])?
**A.** > 35 µg/mL

**Q.** And the “Ratio CC50/EC50” value [10]?
**A.** 972

**Q.** For CCCCc1ccc(OCCN2CCN(c3cc(Cl)nnc3Cl)CC2)cc1, which EC50 (rhinovirus B14 [1]) is on record?
**A.** 0.55 µg/mL (≈ 1.34 µM)

**Q.** What about the “Ratio CC50/EC50” value [2] of the same compound?
**A.** 3.5

**Q.** And the EC50 (rhinovirus B14 [3])?
**A.** 0.15 µg/mL (≈ 0.366 µM)

**Q.** What about the EC50 (rhinovirus A2 [4]) of the same compound?
**A.** > 1.9 µg/mL

**Q.** What about the CC50 [5] of the same compound?
**A.** 1.9 µg/mL (≈ 4.64 µM)

**Q.** What about the CC50 [7] of the same compound?
**A.** 10 µg/mL (≈ 24.4 µM)

**Q.** And the EC50 (rhinovirus A2 [8])?
**A.** 5.7 µg/mL (≈ 13.9 µM)

**Q.** What about the “Ratio CC50/EC50” value [9] of the same compound?
**A.** 1.8

**Q.** What about the “Ratio CC50/EC50” value [10] of the same compound?
**A.** 120

**Q.** Which EC50 (rhinovirus B14 [1]) does the source give for COC(=O)c1ccc(OCCC2CCN(c3cc(Cl)nnc3Cl)CC2)cc1 here?
**A.** > 4.7 µg/mL

**Q.** And the EC50 (rhinovirus B14 [3])?
**A.** 7.1 µg/mL (≈ 17.3 µM)

**Q.** And the EC50 (rhinovirus A2 [4])?
**A.** 0.1 µg/mL (≈ 0.244 µM)

**Q.** And the CC50 [5]?
**A.** 4.7 µg/mL (≈ 11.5 µM)

**Q.** What about the “Ratio CC50/EC50” value [6] of the same compound?
**A.** 58

**Q.** And the CC50 [7]?
**A.** 30 µg/mL (≈ 73.1 µM)

**Q.** What about the EC50 (rhinovirus A2 [8]) of the same compound?
**A.** 0.31 µg/mL (≈ 0.756 µM)

**Q.** And the “Ratio CC50/EC50” value [9]?
**A.** 97

**Q.** What about the “Ratio CC50/EC50” value [10] of the same compound?
**A.** 8

**Q.** With Clc1cc(N2CCN(CCOc3ccc(-n4cnnc4)cc3)CC2)c(Cl)nn1 as the compound, how does the EC50 (rhinovirus B14 [1]) read?
**A.** 15 µg/mL (≈ 35.7 µM)

**Q.** And the “Ratio CC50/EC50” value [2]?
**A.** 2.5

**Q.** What about the EC50 (rhinovirus B14 [3]) of the same compound?
**A.** 12 µg/mL (≈ 28.6 µM)

**Q.** And the EC50 (rhinovirus A2 [4])?
**A.** > 42 µg/mL

**Q.** And the CC50 [5]?
**A.** 39 µg/mL (≈ 92.8 µM)

**Q.** And the CC50 [7]?
**A.** 35 µg/mL (≈ 83.3 µM)

**Q.** And the EC50 (rhinovirus A2 [8])?
**A.** > 100 µg/mL

**Q.** And the “Ratio CC50/EC50” value [10]?
**A.** 3
